Calls of active or inactive are those of the source. The calls are words filed in the database; no cut-off is given here.
Experiments:
[1] = biological target: T1, DNA topoisomerase 1 (Homo sapiens) (UniProt P11387); assay: Inhibition of human recombinant topoisomerase 1-mediated relaxation of supercoiled pUC19 DNA assessed as formation of nicked DNA at 0.1 to 5 uM using ethidium bromide staining by agarose gel electrophoresis
T1 sequence (whole entry): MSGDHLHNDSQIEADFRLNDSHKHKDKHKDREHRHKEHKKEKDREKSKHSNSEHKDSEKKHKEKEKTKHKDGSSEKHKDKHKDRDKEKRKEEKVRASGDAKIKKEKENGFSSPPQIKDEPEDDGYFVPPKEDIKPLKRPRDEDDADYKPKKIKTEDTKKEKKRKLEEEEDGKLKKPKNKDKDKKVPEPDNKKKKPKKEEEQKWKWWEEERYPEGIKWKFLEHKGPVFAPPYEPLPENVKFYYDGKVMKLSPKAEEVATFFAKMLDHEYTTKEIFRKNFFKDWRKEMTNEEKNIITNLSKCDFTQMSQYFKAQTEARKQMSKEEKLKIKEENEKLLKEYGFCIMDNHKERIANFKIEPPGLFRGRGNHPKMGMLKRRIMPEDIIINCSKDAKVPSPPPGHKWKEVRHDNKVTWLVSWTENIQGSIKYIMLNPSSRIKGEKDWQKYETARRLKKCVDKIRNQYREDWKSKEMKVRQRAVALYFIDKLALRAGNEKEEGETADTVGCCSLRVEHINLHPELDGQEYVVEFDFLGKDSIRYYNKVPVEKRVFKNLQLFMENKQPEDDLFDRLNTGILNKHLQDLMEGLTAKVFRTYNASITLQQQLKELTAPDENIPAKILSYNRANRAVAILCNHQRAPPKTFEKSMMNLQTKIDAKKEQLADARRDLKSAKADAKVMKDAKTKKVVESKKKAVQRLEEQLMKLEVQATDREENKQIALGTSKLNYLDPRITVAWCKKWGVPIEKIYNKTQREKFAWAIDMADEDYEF
Procedure, shortened: (§1)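 Supercoiled pUC19 plasmid (130 ng) was incubated with 4 units of human recombinant Top1 at 37 °C for 45 min in relaxation buffer (50 mM Tris pH 7.8, 50 mM KCl, 10 mM MgCl2, 1 mM DTT, 1 mM EDTA, 1 mM ATP) with increasing compound concentrations. Products were resolved on 1% agarose at room temperature, 2 h at 120 V, then stained with ethidium bromide and imaged under UV.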

HT-29 [2] = assay: Cytotoxicity against human HT-29 cells after 72 hrs by MTS assay; format: functional, cell-based; conditions: HT-29, 72 h
[3] = biological target: T1, DNA topoisomerase 1 (Homo sapiens); assay: Inhibition of human recombinant topoisomerase 1 assessed as cleavage of 117-mer DNA fragment at 0.5 to 5 uM using ethidium bromide staining by agarose gel electrophoresis analysis
[4] = biological target: DNA topoisomerase 2-alpha (Homo sapiens) (UniProt P11388); assay: Inhibition of human topoisomerase 2 assessed as formation of nicked form of supercoiled pUC19 DNA at 50 uM after 45 mins using ethidium bromide staining by agarose gel analysis
Sequence of DNA topoisomerase 2-alpha (Homo sapiens) (P11388 whole entry): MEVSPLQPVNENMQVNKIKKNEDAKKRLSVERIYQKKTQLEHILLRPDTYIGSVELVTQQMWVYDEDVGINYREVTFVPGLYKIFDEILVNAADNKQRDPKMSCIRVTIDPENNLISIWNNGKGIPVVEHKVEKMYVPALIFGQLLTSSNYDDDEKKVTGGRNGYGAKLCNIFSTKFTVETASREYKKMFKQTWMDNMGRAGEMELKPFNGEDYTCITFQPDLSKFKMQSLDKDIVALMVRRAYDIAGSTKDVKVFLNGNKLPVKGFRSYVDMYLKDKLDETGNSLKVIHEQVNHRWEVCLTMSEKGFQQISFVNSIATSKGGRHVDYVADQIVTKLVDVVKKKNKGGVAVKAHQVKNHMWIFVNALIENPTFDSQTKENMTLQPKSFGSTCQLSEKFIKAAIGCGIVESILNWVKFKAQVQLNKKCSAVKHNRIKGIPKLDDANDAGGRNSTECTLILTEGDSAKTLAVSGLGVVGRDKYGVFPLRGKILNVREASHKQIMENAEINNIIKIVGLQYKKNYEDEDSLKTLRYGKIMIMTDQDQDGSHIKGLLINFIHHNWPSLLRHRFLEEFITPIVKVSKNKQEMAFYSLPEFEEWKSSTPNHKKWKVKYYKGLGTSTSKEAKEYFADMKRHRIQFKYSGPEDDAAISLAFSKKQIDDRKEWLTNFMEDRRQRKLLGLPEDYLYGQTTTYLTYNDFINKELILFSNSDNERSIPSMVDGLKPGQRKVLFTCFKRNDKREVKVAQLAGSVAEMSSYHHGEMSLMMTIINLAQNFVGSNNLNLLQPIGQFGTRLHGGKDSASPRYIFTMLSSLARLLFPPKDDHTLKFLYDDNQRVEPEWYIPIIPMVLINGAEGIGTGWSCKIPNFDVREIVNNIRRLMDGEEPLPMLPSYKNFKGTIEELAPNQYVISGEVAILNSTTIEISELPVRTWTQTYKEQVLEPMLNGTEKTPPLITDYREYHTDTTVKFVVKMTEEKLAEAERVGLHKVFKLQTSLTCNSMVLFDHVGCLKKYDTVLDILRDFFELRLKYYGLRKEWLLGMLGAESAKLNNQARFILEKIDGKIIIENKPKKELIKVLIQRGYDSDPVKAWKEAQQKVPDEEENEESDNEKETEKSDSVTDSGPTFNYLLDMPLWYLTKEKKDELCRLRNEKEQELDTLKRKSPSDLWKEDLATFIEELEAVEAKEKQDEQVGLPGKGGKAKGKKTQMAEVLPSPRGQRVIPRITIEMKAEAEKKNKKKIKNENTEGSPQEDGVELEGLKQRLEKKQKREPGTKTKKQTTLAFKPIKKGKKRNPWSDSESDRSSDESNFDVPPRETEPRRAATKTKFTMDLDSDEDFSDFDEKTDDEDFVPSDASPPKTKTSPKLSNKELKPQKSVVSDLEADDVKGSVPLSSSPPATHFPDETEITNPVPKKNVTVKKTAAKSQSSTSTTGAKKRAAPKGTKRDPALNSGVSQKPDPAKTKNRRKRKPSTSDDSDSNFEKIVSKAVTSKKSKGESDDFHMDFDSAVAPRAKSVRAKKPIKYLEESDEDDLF

Calf thymus DNA [5] = assay: Binding affinity to calf thymus DNA at 20 uM by UV-vis spectrophotometry analysis; format: nucleic-acid assay; conditions: Bos taurus
[6] = biological target: DNA topoisomerase 2-alpha (Homo sapiens) (UniProt P11388); assay: Inhibition of human topoisomerase 2 assessed as formation of linear form of supercoiled pUC19 DNA at 50 uM after 45 mins using ethidium bromide staining by agarose gel analysis
Calf thymus DNA [7] = assay: Binding affinity to calf thymus DNA by circular dichroism analysis; format: nucleic-acid assay; conditions: Bos taurus
Nucleic Acid = assay: Binding affinity to 265 bp of 3'-end-radio-labelled DNA fragment at 0.5 to 5 uM treated 15 mins before Dnase 1-mediated digestion by footprinting assay; format: nucleic-acid assay
Procedure, shortened: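 DNase I footprinting. It was equilibrated with compound for 15 min at 37 °C, then digested 3 min with DNase I (0.01 unit/ml) in 20 mM NaCl, 2 mM MgCl2, 2 mM MnCl2, pH 7.3. Samples were lyophilised, denatured at 90 °C and run on an 8% denaturing polyacrylamide gel.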

[8] = biological target: T1, DNA topoisomerase 1 (Homo sapiens); assay: Inhibition of camptothecin-induced poisoning effect of human topoisomerase 1 assessed as suppression of CPT-induced 117 bp DNA cleavage by SDS-PAGE analysis
[9] = biological target: T1, DNA topoisomerase 1 (Homo sapiens); assay: Inhibition of human recombinant topoisomerase 1 assessed as cleavage of 117-mer DNA fragment at 20 to 50 uM using ethidium bromide staining by agarose gel electrophoresis analysis
HT-29 [10] = assay: Cell cycle arrest in human HT-29 cells at G2/M phase at 0.1 to 2.5 uM after 48 hrs using propidium iodide staining by FACS analysis; format: functional, cell-based
Procedure, shortened: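 Exponentially growing HT-29 colon carcinoma cells (300,000 per well) were plated for 24 h, then exposed to 0.1, 1 or 2.5 µM compound for 48 h. Cells were fixed, stained with propidium iodide and analysed by flow cytometry (FACScan).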

[11] = biological target: T1, DNA topoisomerase 1 (Homo sapiens); assay: Inhibition of human recombinant topoisomerase 1-mediated relaxation of supercoiled pUC19 DNA assessed as formation of nicked DNA at 1 to 50 uM using ethidium bromide staining by agarose gel electrophoresis; procedure, shortened: as §1

Structure (SMILES) | Top1 relaxation inhibition (qualitative call) [1] | inhibition [3] | inhibition [4] | Activity (Calf thymus DNA [5]) | inhibition [6] | Activity (Calf thymus DNA [7]) | inhibition (Nucleic Acid) | inhibition [9] | Topoisomerase 1 inhibition (active/inactive) [11] | IC50 (HT-29 [2]) [µM] | inhibition [8] | Activity (HT-29 [10])
COc1cc2c[n+](C)c3c4cc5c(cc4ccc3c2cc1OC)OCO5 [NITIDINE CHLORIDE] | Active | inactive | inactive | Active | inactive | Active |  |  |  | 2.75 |  | 
COc1cc2c(NCCCN(C)C)nc3c4ccncc4ccc3c2cc1OC | Active |  | inactive | Active | inactive | Active | inactive | inactive |  | 3.14 |  | 
CCN(CC)CCCNc1nc2c3cccnc3ccc2c2cc(OC)c(OC)cc12 | Active |  | inactive | Active | inactive | Active | Active | inactive |  | 5.77 | Dose-dependent effect | 
COc1cc2c(=O)n(CCN(C)C)c3c4cccnc4ccc3c2cc1OC |  | inactive |  | Active |  | Active |  |  | Active | 1.66 | Dose-dependent effect | 
COc1cc2c(=O)n(CCCN(C)C)c3c4cccnc4ccc3c2cc1OC |  |  |  | Active |  | Active |  |  | Active | 4.98 | Dose-dependent effect | 
COc1cc2c(NCCN(C)C)nc3c4cccnc4ccc3c2cc1OC | Active |  | inactive | Active | inactive | Active | Active | inactive |  | 0.97 | Dose-dependent effect | 
COc1cc2c(=O)n(CCCN(C)C)c3c4ccncc4ccc3c2cc1OC |  | inactive |  | Active |  | Active |  |  | Active | 6.11 | Dose-dependent effect | 
COc1cc2c(=O)n(CCN(C)C)c3c4ccncc4ccc3c2cc1OC |  | inactive |  | Active |  | Active |  |  | Active | 1.42 | Dose-dependent effect | 
CN(C)CCNc1nc2c3ccncc3ccc2c2cc3c(cc12)OCO3 | Active |  | inactive | Active | inactive | Active | Active | inactive |  | 0.07 | Dose-dependent effect | Active
CN(C)CCCNc1nc2c3ccncc3ccc2c2cc3c(cc12)OCO3 | Active |  | inactive | Active | inactive | Active | inactive | inactive |  | 7.62 | Dose-dependent effect | 
COc1cc2c(NCCCN(C)C)nc3c4cccnc4ccc3c2cc1OC | Active |  | inactive | Active | inactive | Active | Active | inactive |  | 3.33 | Dose-dependent effect | 
CCN(CC)CCCNc1nc2c3ccncc3ccc2c2cc(OC)c(OC)cc12 | Active |  | inactive | Active | inactive | Active | inactive | inactive |  | 5.47 | Dose-dependent effect | 

Continued, in another order:

Top1 relaxation inhibition (qualitative call) [1] | inhibition [3] | inhibition [4] | Activity (Calf thymus DNA [5]) | inhibition [6] | Activity (Calf thymus DNA [7]) | inhibition (Nucleic Acid) | inhibition [9] | Topoisomerase 1 inhibition (active/inactive) [11] | Structure (SMILES) | IC50 (HT-29 [2]) [µM] | inhibition [8] | Activity (HT-29 [10])
Active |  | inactive | Active | inactive | Active | Active | inactive |  | CN(C)CCNc1nc2c3cccnc3ccc2c2cc3c(cc12)OCO3 | 0.11 | Dose-dependent effect | Active
Active |  | inactive | Active | inactive | Active | Active | inactive |  | CCN(CC)CCn1c(=O)c2cc3c(cc2c2ccc4cnccc4c21)OCO3 | 0.23 | Dose-dependent effect | Active
Active |  | inactive | Active | inactive | Active | Active | inactive |  | CN(C)CCCn1c(=O)c2cc3c(cc2c2ccc4ncccc4c21)OCO3 | 0.23 | Dose-dependent effect | Active
Active |  | inactive | Active | inactive | Active | Active | inactive |  | CN(C)CCCn1c(=O)c2cc3c(cc2c2ccc4cnccc4c21)OCO3 | 0.24 | Dose-dependent effect | Active
Active |  | inactive | Active | inactive | Active | Active | inactive |  | CN(C)CCn1c(=O)c2cc3c(cc2c2ccc4cnccc4c21)OCO3 | 0.078 | Dose-dependent effect | Active
 | inactive |  | Active |  | Active |  |  | Active | CCN(CC)CCn1c(=O)c2cc(OC)c(OC)cc2c2ccc3ncccc3c21 | 2.63 | Dose-dependent effect | 
Active |  | inactive | Active | inactive | Active | Active | inactive |  | CCN(CC)CCn1c(=O)c2cc3c(cc2c2ccc4ncccc4c21)OCO3 | 0.075 | Dose-dependent effect | Active
Active |  | inactive | Active | inactive | Active | Active | inactive |  | CN(C)CCn1c(=O)c2cc3c(cc2c2ccc4ncccc4c21)OCO3 | 0.12 | Dose-dependent effect | Active

Reference: ChEMBL document CHEMBL1782029, “Synthesis and biological evaluation of N-substituted benzo[c]phenanthrolines and benzo[c]phenanthrolinones as antiproliferative agents” (Eur J Med Chem, 2011)
